CHOP inhibitor: inhibitors of CHOP promoter induction, primary screen, cell-based, unfolded protein response, luciferase reporter. CHO-K1 CHOP-promoter luciferase, tunicamycin-induced, 15-18 h. inhibition, % at 10 µM. 220,000 tested, 3.8% active. AID 2732, 2010;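 active = compounds that reduced the stress-induced luciferase reporter signal by more than about 70% of percent inhibition, limit read from the data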
A1 inh: caspase 3/7 activation in MEF A1-2A-BIM cells, primary screen, A1 inhibitor project, cell-based, luminescence, HTS; 330,000 tested, 0.066% active; caspase activation, % (concentration not given with the values); Caspase-Glo 3/7 luminescence, 3 h; percent of clofoctol response, vehicle zero;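 active = over half of replicate activation scores above 10%, or exactly half above 10 with the replicate mean above 10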
XBP1 UPR activ: activators of adaptive XBP1 UPR arm, primary screen, cell-based, CHO-XBP1 luciferase reporter, luminescence, uHTS. 330,000 tested, 0.33% active. activation, % at 20 µM. IRE1-XBP1 UPR activation; percent of tunicamycin response, DMSO as zero;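 active = versus positive control, 20 µM dose yields 30% or more activation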
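assay system = CHO-XBP1 luciferase reporter cells | amount = 1000 cells/well | buffer or medium = F12 plus 10% FBS | compound dosing = single point, 20 µM final compound, 1% DMSO | incubation = 16-18 h cell attachment at 37 °C, then 6 h compound exposure | detection = Steady-Glo luminescence read | controls = tunicamycin 10 µg/mL and vehicle-only wells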
CHOP UPR activ: activators of apoptotic CHOP UPR arm, primary screen, cell-based, CHO-CHOP luciferase reporter, luminescence, uHTS. UPR activation; percent of tunicamycin response over DMSO baseline. activation, % at 10 µM. 330,000 tested, 0.34% active. AID 449763, 2010;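 active = at 10 µM dose, activation of 40% or more, normalized to positive control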
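Dosing – one dose, 10 µM in 0.5% DMSO · System – CHO-CHOP cells, stable luciferase reporter of PERK-eIF2a-CHOP signalling · Input – 500 cells/well · Control set – tunicamycin 10 µg/mL final as positive, DMSO-only wells as negative · Timing – 6 h compound treatment, 37 °C · Measure – % activation vs tunicamycin · Technique – luminescence read with Steady-Glo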
Numbers stand for hits; – = inactive; · = no result given; ! = a repeat was not active. The sample as a whole holds a higher share of hits than the screen did.

SMILES	CHOP inhibitor	A1 inh	XBP1 UPR activ	CHOP UPR activ
CC(C)CCSc1nc2c(c(=O)[nH]c(=O)n2C)n1CCc1ccccc1	88.3	–	–	–
O=C(NC1CCCC1)c1noc2c1CCCCC2	–	–	–	–
O=C(CCSc1nc(-c2ccco2)cc(C(F)(F)F)n1)N1CCN(c2ccccn2)CC1	88.3	–	–	–
CC(C)(c1ccccc1)c1ccc(OCCn2cnc3ccccc3c2=O)cc1	77	–	–	–
CN(C)c1ccc(/C=N/NC(=O)C2COc3ccccc3O2)o1 (stereo not drawn)	–	–	–	–
CCOC(=O)c1cccc(NC(=O)CCc2nc(-c3ccc(C)cc3)no2)c1	–	–	–	–
CN1CCC(N(C)C(=O)CCc2nc3ccccc3n2-c2ccccc2)CC1	–	–	–	–
CC(C)CC(=O)Nc1nc(-c2ccc(S(=O)(=O)N3CCOCC3)cc2)cs1	·	·	–	–
O=C(CN1C(=O)NC2(CCCC2)C1=O)OCc1ccc(Cl)c(Cl)c1	·	–	–	–
Cc1csc(SC(C)C(=O)NC2CCCCC2C)n1 (stereo not drawn)	·	–	–	–
NC(=O)c1c(NC(NC(=O)c2ccco2)C(=O)c2ccc(Cl)cc2)sc2c1CCCC2 (stereo not drawn)	–	–	–	–
O=C(CSc1cccc[n+]1[O-])Nc1ccccc1C(F)(F)F	·	–	–	–
O=C(NCc1ccccn1)c1ccc(Cl)c(S(=O)(=O)N2CCCCCC2)c1	·	–	–	–
CN1CCN(c2ccccc2NC(=O)c2ccc(N3CCOCC3)c([N+](=O)[O-])c2)CC1	·	–	–	–
COCC(=O)N/N=C/c1c(C)[nH]n(-c2ccccc2)c1=O	72.8	–	–	–
CCN(c1ccccc1)S(=O)(=O)c1cc(C(=O)Nc2cccc(Cl)c2)ccc1F	–	–	–	–
O=C(NNC(=S)Nc1ccccc1)c1cccnc1	·	–	–	–
N#C/C(=C(/O)CN1CCN(c2ccccc2F)CC1)c1nc(-c2ccc(Cl)cc2)cs1	82	–	–	–
CCOC(=O)N1CCN(S(=O)(=O)c2cc(OCC(=O)NC3CCCCC3)c(C)cc2Cl)CC1	75	–	–	–
CC(C)COc1cccc(C(=O)Nc2ccc(S(=O)(=O)N3CCOCC3)cc2)c1	80.5	–	–	–
CCc1nnc(NC(=O)c2c(-c3ccccc3)noc2C)s1	·	–	–	–
O=C(NCCc1ccc(Cl)cc1)C1CCN(C(=O)N2CCOc3ccccc32)CC1	·	–	–	–
CC(=O)c1cccc(NC(=O)c2cc(C)no2)c1	–	–	–	–
Cc1ccc(-c2cn3nc(C)c(C)nc3n2)cc1	81	–	–	–
COc1ccc(S(=O)(=O)N(C)CC(=O)Nc2ccccc2OC)cc1C	–	–	–	–
SMILES	CHOP inhibitor	A1 inh	XBP1 UPR activ	CHOP UPR activ
Cc1cc(C)cc(C(=O)n2cnnc2N)c1	–	–	–	–
Cc1ccc(Nc2nc(CSc3nnc(-c4cccs4)o3)cs2)cc1	86	–	–	–
OCCC1CN(Cc2c(O)ccc3ccccc23)CCN1CCc1ccccc1 (stereo not drawn)	–	–	–	–
CCOc1ccc(-c2nc(N)ncc2-c2ccc(OC)cc2)c(O)c1	–	–	–	–
COc1ccccc1NC(=O)Cc1nnc(SCC(=O)NC2CCCCC2C)n1C (stereo not drawn)	·	–	–	–
CC(C)=CC(=O)NCCc1ccccc1	85	–	–	–
Cc1cc(C)n(CCC(=O)N/N=C/c2ccc(O)cc2)n1	–	–	–	–
NS(=O)(=O)c1ccc(CCNC(=O)c2ccc3nc4ccc(Cl)cc4c(=O)n3c2)cc1	–	–	–	–
CN(C)c1ccnc2c[cH-]cc12.[Fe].c1ccc(-[c-]2[c-](-c3ccccc3)[c-](-c3ccccc3)[c-](-c3ccccc3)[c-]2-c2ccccc2)cc1 (stereo not drawn)	88!	–	–	–
O=C(c1cc(-c2ccco2)nn1-c1cccc(Cl)c1)N1CCCCC1	70.5	–	–	–
CCOc1ccc2nc(NC(=O)C3CCCN(S(=O)(=O)c4c(C)noc4C)C3)sc2c1 (stereo not drawn)	–	–	–	–
COCc1cc(=O)[nH]c(/N=C(\N)Nc2ccc(C)cc2)n1	–	–	–	–
O=C(Nc1ccc(C(F)(F)F)cc1)c1cc(S(=O)(=O)NCC2COc3ccccc3O2)ccc1F (stereo not drawn)	81.8	–	–	–
O=S(=O)(c1ccc2c(c1)OCCO2)N1CCC(n2nnc3cc(C(F)(F)F)ccc32)CC1	70	–	–	–
CCN(CCNC(=O)C1CCN(Cc2nc(-c3cccc(Cl)c3)oc2C)CC1)c1ccccc1	94.6	–	–	–
CCCc1nc2c(=O)n(C)c(=O)nc-2n(C)n1	104	·	·	·
Cc1ccc(C(=O)NCCSc2ccc(Cl)cc2)cc1S(=O)(=O)Nc1ccccc1	78.7	–	–	–
CCOc1ccc(Oc2nc(N(CC)CC)nc(N3CCOCC3)n2)nn1	–	–	–	–
CCOC(=O)c1ccc(Nc2nc(-c3cccnc3)nc3ccccc23)cc1	93	–	–	–
Cc1occc1C(=O)N/N=C/c1ccc(-c2ccccc2)cc1	·	–	–	–
Cc1c(C(=O)Nc2ccc(-c3nnc4n3CCCCC4)cc2)oc2c1ccc1ccccc12	95	–	–	–
O=C1/C(=C/N(C(=O)c2ccco2)c2ccc(Br)cc2)Sc2ccccc21	90	–	–	–
CC1(C)Cc2cccc(OCC(=O)NCCc3ccc(S(N)(=O)=O)cc3)c2O1	·	–	–	–
C=CCc1cccc2cc(C(=O)NC3CCCCC3)c(=O)oc12	–	–	–	–
CCOC(=O)C1CCN(Cc2ccccc2C(F)(F)F)CC1	–	–	–	–
SMILES	CHOP inhibitor	A1 inh	XBP1 UPR activ	CHOP UPR activ
Cc1nn(-c2ccc(F)cc2)c(Cl)c1/C=C1\C(=O)Nc2ccccc21	93.7	–	–	–
Cc1ccc(S(=O)(=O)N2CCC(=O)N(CCOCc3cccc(C(F)(F)F)c3)CC2)cc1	79.1	–	–	–
CC[N+]1=C(C)C(C)(C)c2cc(C)ccc21	74	–	–	–
O=C(O)CCC(=O)Nc1nc2ccccc2s1	72	–	–	–
COc1ccccc1/C=C1\SC(=S)N(CCC(=O)NC2=NCCS2)C1=O	–	–	–	–
Cc1ccc(Nc2c(-c3ccccn3)nc3ccc(C)cn23)cc1	80.0	–	–	–
Cc1cc2oc(=O)cc(CN3CCN(Cc4ccccc4)CC3)c2cc1Cl	–	–	–	–
CC(C)=CCC/C(C)=C/CCC(C)NCCN1CCNCC1 (stereo not drawn)	94.6	–	–	–
CCC(C(=O)OCC(=O)Nc1cccc(C(C)=O)c1)c1ccccc1 (stereo not drawn)	–	–	–	–
O=C(O)c1ccccc1-c1ccccc1C(=O)Nc1cccc(-c2nc3ccccc3o2)c1	–	–	–	–
O=C(Cc1ccccc1)N/N=C/c1cc(Br)c(Br)o1	76.1	–	–	–
COc1ccc2[nH]c(C)c(CCN(Cc3cccs3)C(=S)Nc3ccccc3)c2c1	70	–	–	–

High-throughput results: PubChem, several laboratories
